Test results: ChEMBL document CHEMBL4622968, “Discovery of [1,2,4]triazolo[4,3-a]pyridines as potent Smoothened inhibitors targeting the Hedgehog pathway with improved antitumor activity in vivo” (Bioorg Med Chem, 2020)
Calls of active or inactive are those of the source. No cut-off for these calls is given here.

Experiments:
Protein smoothened = Protein smoothened (Homo sapiens, UniProt Q99835); test: Binding affinity to recombinant human Smo receptor assessed as association rate constant by SPR analysis
Sequence of Protein smoothened (Q99835 whole entry): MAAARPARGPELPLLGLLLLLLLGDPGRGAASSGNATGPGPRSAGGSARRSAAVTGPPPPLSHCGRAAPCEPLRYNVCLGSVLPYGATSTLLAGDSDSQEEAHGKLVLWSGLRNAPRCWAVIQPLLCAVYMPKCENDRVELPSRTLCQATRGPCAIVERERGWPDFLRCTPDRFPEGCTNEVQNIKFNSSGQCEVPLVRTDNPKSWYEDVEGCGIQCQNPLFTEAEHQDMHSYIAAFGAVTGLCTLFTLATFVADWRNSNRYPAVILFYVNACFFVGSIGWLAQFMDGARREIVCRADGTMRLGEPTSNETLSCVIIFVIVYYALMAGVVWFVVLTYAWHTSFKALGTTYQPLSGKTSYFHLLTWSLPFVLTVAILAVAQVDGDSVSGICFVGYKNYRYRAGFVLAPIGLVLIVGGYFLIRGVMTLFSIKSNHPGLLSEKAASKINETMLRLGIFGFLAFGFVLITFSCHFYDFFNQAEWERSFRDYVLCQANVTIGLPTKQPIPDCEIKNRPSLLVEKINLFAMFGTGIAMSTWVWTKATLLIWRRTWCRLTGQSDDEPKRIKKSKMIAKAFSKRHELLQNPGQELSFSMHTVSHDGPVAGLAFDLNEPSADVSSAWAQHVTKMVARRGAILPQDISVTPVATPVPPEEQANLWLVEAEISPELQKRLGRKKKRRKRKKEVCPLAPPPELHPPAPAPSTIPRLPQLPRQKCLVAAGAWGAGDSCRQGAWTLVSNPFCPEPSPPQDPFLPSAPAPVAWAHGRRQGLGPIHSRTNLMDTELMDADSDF
Summary of the method: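 Surface plasmon resonance with recombinant Smo protein, run in PBS at a flow rate of 2 μL/s and 4 °C. Analytes were injected at 2.5, 5 and 10 μM. The chip was regenerated with 0.5% SDS:glycine-HCl pH 2.0 (1:1). ka, kd, Rmax, KA and KD came from a global fit of the sensorgrams.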

A549 = test: Antiproliferation activity against human A549 cells assessed as reduction in cell viability incubated for 72 hrs by MTT assay; format: functional, cell-based; details: A549, 72 h
Summary of the method: (§1)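 MTT assay. Cells were plated overnight and exposed to a range of concentrations for 72 h. MTT was then added for 4 h and absorbance read at 570 nm. Inhibition% = [(control − compound)/(control − blank)] × 100. IC50 was fitted from the curves. Mean ± S.D. of 3–5 separate experiments. RPMI 1640 + 10% FBS; MCF10A in DMEM/F12 with 5% horse serum, EGF, hydrocortisone, insulin and cholera toxin.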

MDA-MB-468 [1] = test: Induction of apoptosis in human MDA-MB-468 cells assessed as necrotic cells at 56 uM incubated for 48 hrs by annexin-V-FITC staining based flow cytometric method (reference value: 1.52 %); format: functional
AN3-CA = test: Antiproliferation activity against human AN3CA cells assessed as reduction in cell viability incubated for 72 hr by MTT assay; format: functional, cell-based; summary of the method: as §1
U-251 = test: Antiproliferation activity against human U251 cells assessed as reduction in cell viability incubated for 72 hrs by MTT assay; format: functional, cell-based; details: U-251, 72 h; summary of the method: as §1
MDA-MB-468 [2] = test: Induction of cell cycle arrest in human MDA-MB-468 cells assessed as cell accumulation at G0/G1 phase at 56 uM incubated for 48 hrs by propidium iodide staining-based flow cytometric analysis (reference value: 38.94 %); format: functional
Summary of the method: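 Cells were seeded at 1.2×10^5 per well and treated for 48 h (MDA-MB-468: 14, 28, 56 μM). Cells were fixed in 75% ethanol at −20 °C overnight, stained with PI and analysed by flow cytometry. Mean ± S.D. of three independent experiments versus DMSO.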

MDA-MB-231 = test: Induction of apoptosis in human MDA-MB-231 cells assessed as decrease in Bcl2 protein expression level incubated for 1 hr by Western blot analysis; format: functional, cell-based
MDA-MB-468 [3] = test: Induction of apoptosis in human MDA-MB-468 cells assessed as late apoptotic cells at 14 uM incubated for 48 hrs by annexin-V-FITC staining based flow cytometric method (reference value: 0.99 %); format: functional

O=C(Nc1ccc(Cl)c(-c2nnc3c(Cl)cccn23)c1)c1ccc(Cl)nc1Cl
Ka (Protein smoothened): 360 M⁻¹ s⁻¹ | IC50 (A549): 64.9 µM | Activity (MDA-MB-468 [1]): 9.06% | IC50 (AN3-CA): 44.5 µM | IC50 (U-251): 85.2 µM | Activity (MDA-MB-468 [2]): 29% | Activity (MDA-MB-231): Active | Activity (MDA-MB-468 [3]): 7.15%
